Activity calls are given as the source filed them. The calls are words filed in the database; no cut-off is given here.
Assays:
[1] = molecular target: T1, G-protein coupled receptor 35 (Homo sapiens, UniProt Q9HC97); experiment: Agonist activity at human GPR35 receptor expressed in HT-29 cells assessed as dynamic mass redistribution response by DMR assay; format: functional, cell-based
[2] = molecular target: T1, G-protein coupled receptor 35; experiment: Agonist activity at human GPR35 receptor expressed in HT-29 cells assessed as desensitization of zaprinast-induced DMR response preincubated for 1 hr followed by zaprinast stimulation by DMR desensitization assay; format: functional, cell-based
[3] = molecular target: T1, G-protein coupled receptor 35; experiment: Agonist activity at human GPR35 receptor expressed in HT-29 cells assessed as reduction in dynamic mass redistribution response in presence of GPR35 antagonist ML-145 by DMR assay; format: functional, cell-based
[4] = molecular target: T1, G-protein coupled receptor 35; experiment: Agonist activity at human GPR35 receptor expressed in CHO-K1 cells assessed as dynamic mass redistribution response by DMR assay; format: functional, cell-based
[5] = molecular target: T1, G-protein coupled receptor 35; experiment: Agonist activity at human GPR35 receptor expressed in CHO-K1 cells assessed as desensitization of zaprinast-induced DMR response preincubated for 1 hr followed by zaprinast stimulation by DMR desensitization assay; format: functional, cell-based
[6] = molecular target: Muscarinic acetylcholine receptor M3 (Homo sapiens) (UniProt P20309); experiment: Agonist activity at muscarinic M3 receptor (unknown origin) at 1 uM; format: functional
Sequence of Muscarinic acetylcholine receptor M3 (Homo sapiens) (P20309 whole entry, looked up): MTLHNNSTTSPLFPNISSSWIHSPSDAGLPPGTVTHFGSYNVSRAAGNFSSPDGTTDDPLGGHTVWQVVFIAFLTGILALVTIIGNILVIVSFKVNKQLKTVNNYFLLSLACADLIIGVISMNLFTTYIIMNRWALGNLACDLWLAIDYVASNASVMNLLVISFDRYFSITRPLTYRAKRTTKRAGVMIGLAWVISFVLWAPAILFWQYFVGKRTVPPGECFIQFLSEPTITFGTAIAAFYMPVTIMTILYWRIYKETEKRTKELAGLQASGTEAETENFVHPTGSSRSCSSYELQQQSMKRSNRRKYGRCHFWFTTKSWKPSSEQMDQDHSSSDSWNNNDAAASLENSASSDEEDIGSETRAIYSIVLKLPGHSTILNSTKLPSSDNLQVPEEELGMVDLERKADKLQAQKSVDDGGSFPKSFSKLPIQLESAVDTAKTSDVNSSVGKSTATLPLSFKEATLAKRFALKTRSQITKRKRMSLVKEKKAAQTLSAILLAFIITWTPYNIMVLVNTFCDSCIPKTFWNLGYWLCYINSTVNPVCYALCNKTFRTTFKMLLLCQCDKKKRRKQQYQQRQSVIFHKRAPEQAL
Procedure, shortened: (§1)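 Each receptor was expressed separately in its own cell line, and compounds were added at 1 μM. Cells were seeded on biosensor plates and grown overnight to a confluent monolayer. They were then washed, kept in Hank's balanced salt solution, and equilibrated 1 h in the reader. After a 2 min baseline, the label-free dynamic mass redistribution (DMR) response was recorded immediately after compound addition.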

[7] = molecular target: D(2) dopamine receptor (Homo sapiens) (UniProt P14416); experiment: Agonist activity at dopamine D2 receptor (unknown origin) at 1 uM; format: functional; procedure, shortened: as §1
Sequence of D(2) dopamine receptor (Homo sapiens) (P14416 whole entry): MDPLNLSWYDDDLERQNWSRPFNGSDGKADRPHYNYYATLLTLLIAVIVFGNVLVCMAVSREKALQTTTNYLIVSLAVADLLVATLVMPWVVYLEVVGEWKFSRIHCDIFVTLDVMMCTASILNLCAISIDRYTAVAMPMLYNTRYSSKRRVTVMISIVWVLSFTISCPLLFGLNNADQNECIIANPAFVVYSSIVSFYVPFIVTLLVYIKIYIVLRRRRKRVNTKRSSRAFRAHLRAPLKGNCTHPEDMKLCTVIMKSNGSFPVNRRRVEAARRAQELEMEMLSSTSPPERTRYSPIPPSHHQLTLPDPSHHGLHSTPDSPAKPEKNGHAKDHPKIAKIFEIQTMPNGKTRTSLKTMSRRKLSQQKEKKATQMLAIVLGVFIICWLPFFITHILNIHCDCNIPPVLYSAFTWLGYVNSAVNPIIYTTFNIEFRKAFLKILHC

[8] = molecular target: Mu-type opioid receptor (Homo sapiens) (UniProt P35372); experiment: Agonist activity at mu-opioid receptor (unknown origin) at 1 uM; format: functional; procedure, shortened: as §1
Sequence of Mu-type opioid receptor (Homo sapiens) (P35372 whole entry): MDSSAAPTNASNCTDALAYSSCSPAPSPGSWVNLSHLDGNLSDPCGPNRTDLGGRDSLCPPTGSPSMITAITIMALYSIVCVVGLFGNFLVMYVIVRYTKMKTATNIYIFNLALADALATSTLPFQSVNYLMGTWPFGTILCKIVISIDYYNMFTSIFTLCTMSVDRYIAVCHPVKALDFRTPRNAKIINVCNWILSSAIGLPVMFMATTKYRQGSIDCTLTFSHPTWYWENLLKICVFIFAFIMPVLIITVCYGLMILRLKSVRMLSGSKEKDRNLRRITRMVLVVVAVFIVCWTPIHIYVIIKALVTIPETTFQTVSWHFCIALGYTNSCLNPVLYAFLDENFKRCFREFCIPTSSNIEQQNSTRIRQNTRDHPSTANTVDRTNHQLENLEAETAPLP

[9] = molecular target: T2, Free fatty acid receptor 4 (Homo sapiens) (UniProt Q5NUL3); experiment: Agonist activity at FFA4 receptor (unknown origin) at 1 uM; format: functional; procedure, shortened: as §1
T2 sequence (whole entry): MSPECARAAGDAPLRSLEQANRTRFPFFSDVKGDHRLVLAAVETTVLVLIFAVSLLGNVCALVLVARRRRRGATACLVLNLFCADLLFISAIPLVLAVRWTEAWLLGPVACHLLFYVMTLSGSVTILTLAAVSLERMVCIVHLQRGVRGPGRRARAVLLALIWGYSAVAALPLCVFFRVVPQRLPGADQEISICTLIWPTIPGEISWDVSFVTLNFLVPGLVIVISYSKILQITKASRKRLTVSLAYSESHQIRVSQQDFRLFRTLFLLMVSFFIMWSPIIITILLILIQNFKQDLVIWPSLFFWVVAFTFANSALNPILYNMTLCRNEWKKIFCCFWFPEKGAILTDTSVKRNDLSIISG

[10] = molecular target: Histamine H1 receptor (Homo sapiens) (UniProt P35367); experiment: Agonist activity at histamine H1 receptor receptor (unknown origin) at 1 uM
Sequence of Histamine H1 receptor (Homo sapiens) (P35367 whole entry, looked up): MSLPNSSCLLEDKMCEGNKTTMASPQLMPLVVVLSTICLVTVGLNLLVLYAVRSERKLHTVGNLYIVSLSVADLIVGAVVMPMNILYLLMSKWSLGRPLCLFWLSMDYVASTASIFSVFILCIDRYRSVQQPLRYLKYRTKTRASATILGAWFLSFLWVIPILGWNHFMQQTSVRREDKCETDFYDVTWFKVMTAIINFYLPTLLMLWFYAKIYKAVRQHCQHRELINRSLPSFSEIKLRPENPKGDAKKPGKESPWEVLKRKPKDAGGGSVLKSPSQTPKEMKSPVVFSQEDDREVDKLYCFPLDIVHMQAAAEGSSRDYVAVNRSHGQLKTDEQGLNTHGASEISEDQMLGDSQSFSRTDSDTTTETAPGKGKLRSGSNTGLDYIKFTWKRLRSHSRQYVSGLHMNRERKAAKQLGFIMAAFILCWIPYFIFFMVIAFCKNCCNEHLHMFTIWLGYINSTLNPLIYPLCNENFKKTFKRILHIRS

[11] = molecular target: T1, G-protein coupled receptor 35; experiment: Agonist activity at human GPR35 receptor expressed in HEK293T cells co-expressing beta-arrestin2 assessed as induction of beta-arrestin2 recruitment by BRET assay; format: functional, cell-based

T1 sequence (Q9HC97 whole entry): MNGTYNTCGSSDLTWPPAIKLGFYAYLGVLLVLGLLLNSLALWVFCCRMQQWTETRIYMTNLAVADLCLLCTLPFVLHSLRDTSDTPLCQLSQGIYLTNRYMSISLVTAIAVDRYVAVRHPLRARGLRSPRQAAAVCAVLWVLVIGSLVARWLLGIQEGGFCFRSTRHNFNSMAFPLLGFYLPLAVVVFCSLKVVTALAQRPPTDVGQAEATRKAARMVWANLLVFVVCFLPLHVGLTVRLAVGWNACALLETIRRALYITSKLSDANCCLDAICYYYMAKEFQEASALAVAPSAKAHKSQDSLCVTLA

EC50 [1] [nM] | IC50 [3] [nM] | EC50 [4] [nM] | Activity [6] | Activity [7] | Activity [8] | Activity [9] | Activity [10] | EC50 [11] [nM] | SMILES | IC50 [2] [nM] | IC50 [5] [nM]
20 | 470 | 6.93 | inactive | inactive | inactive | inactive | inactive | – | COc1ccc(-c2cc3cc(C(=O)O)c(=O)oc3c3cc(C(=O)O)c(=O)oc23)cc1 | 7 | 2.45
23900 | 120 | – | – | – | – | – | – | – | COc1ccccc1-c1cc2cc(C(=O)O)c(=O)oc2cc1O | 17600 | –
71 | 582 | – | – | – | – | – | – | – | O=C(O)c1cc(C(=O)O)c2c(n1)C(=O)C(=O)c1cc(C(=O)O)[nH]c1-2 [PYRROLOQUINOLINE QUINONE] | 30 | –
54 | 2530 | 5.08 | inactive | inactive | inactive | inactive | inactive | – | Cc1c2nc(C(=O)O)cc(Cl)c2cc2c(Cl)cc(C(=O)O)nc12 | 15 | 3.52
8 | 789 | 1.08 | inactive | inactive | inactive | inactive | inactive | – | Cc1c2[nH]c(C(=O)O)cc(=O)c2cc2c(=O)cc(C(=O)O)[nH]c12 | 2 | 0.74
15 | 170 | – | – | – | – | – | – | – | COc1cccc(-c2cc3cc(C(=O)O)c(=O)oc3c3cc(C(=O)O)c(=O)oc23)c1 | 3 | –
1600 | 2260 | – | – | – | – | – | – | – | COc1cccc(-c2cc3cc(C(=O)O)c(=O)oc3cc2O)c1 | 1380 | –
– | 130 | – | – | – | – | – | – | – | O=C(O)c1cc2cc(Br)c(O)cc2oc1=O | – | –
100 | 282 | 8.13 | inactive | inactive | inactive | inactive | inactive | – | COc1cc(C(=O)O)nc2c(C)c3nc(C(=O)O)cc(OC)c3cc12 | 65 | 6.11
140 | 350 | – | – | – | – | – | – | – | Cc1c2oc(=O)c(C(=O)O)cc2cc2cc(C(=O)O)c(=O)oc12 | 42 | –
– | – | – | – | – | – | – | – | 13 | CCCCc1cc2c(=O)cc(C(=O)O)[nH]c2c2c(=O)cc(C(=O)O)[nH]c12 [BUFROLIN] | – | –
18 | 830 | 25.9 | inactive | inactive | inactive | inactive | inactive | – | O=C(O)c1cc2c(oc1=O)c(Br)cc1cc(-c3nnn[nH]3)c(=O)oc12 | 18 | 15.9
– | – | – | – | inactive | inactive | inactive | – | – | CCCOc1ccccc1-c1nc2[nH]nnc2c(=O)[nH]1 | – | –
33 | 1030 | – | – | – | – | – | – | – | O=C(O)c1cc2c(oc1=O)c(-c1ccc(F)cc1)cc1cc(C(=O)O)c(=O)oc12 | – | –
2880 | 160 | – | – | – | – | – | – | – | O=C(O)c1cc2cc(-c3cccs3)c(O)cc2oc1=O | 1450 | –
